# Measurements gathered from unrelated publications.
# Protocols differ between the studies behind these lines.
# Target: Mitogen-activated protein kinase 11 (MAPK11, Homo sapiens, UniProt Q15759)
Compound,assay,setting,endpoint,result
COc1ccc2c(O[C@@H]3C[C@H]4C(=O)N[C@]5(C(=O)O)CC5/C=C\CCCCC[C@H](NC(=O)OC5CCCC5)C(=O)N4C3)cc(-c3csc(NC(=O)C(C)C)n3)nc2c1C (stereo partly drawn),"cell-free assay, competition with immobilised ligand",1 µM,remaining binding,100%
Cn1c2c(c3ccc(Cl)c(Cl)c31)C(C#N)C1(CCN(C(=O)OC(C)(C)C)CC1)NC2=O (racemic),"thermal stability, DSF",10 µM,ΔTm,-0.8 °C
O=C(CSc1nc2nccnc2c(=O)n1CCc1ccccc1)Nc1nccs1,"enzyme activity, inhibitor",10 µM,inhibition,5%
CC(C)(O)c1cncc(-c2nc3ccc(F)cc3n2C2CC2)c1,"cell-free assay, competition with immobilised ligand",1 µM,remaining binding,100%
CCCCNc1ncc2c(-c3ccc(F)cc3)nn(C[C@H]3CC[C@H](N)CC3)c2n1,"target engagement in cells, inhibitor, chemoproteomics",20 mM,inhibition,36.9%
O=C1NC(c2ccccn2)Sc2ccccc21 (stereo not drawn),"cell-free assay, competition with immobilised ligand",1 µM,remaining binding,100%
Cc1ccc(Nc2nccc(N(C)c3ccc4c(C)n(C)nc4c3)n2)cc1S(N)(=O)=O,"enzyme activity, inhibitor",0.3 µM,inhibition,-6%
Oc1cccc(-c2nc(N3CCOCC3)c3oc4ncccc4c3n2)c1,cell-free assay,0.5 µM,remaining signal,103%
C[C@@H](c1cccc(C#N)c1)n1cc(Cl)cc(C(N)=O)c1=N,"cell-free assay, competition with immobilised ligand",1 µM,remaining binding,93%
Cc1ccc(C(=O)Nc2ccc(CN3CCN(C)CC3)c(C(F)(F)F)c2)cc1C#Cc1cnc2cccnn12,"enzyme activity, inhibitor",23.5 nM,remaining activity,63%
O=C(N1CCS(=O)(=O)CC1)N1C[C@H](c2ccc(OC(F)(F)F)cc2)C[C@H](c2nc(C3CC3)no2)C1,"cell-free assay, competition with immobilised ligand",1 µM,remaining binding,100%
N#CCCc1ccc2c(c1)-c1[nH]c3ccc([N+](=O)[O-])cc3c1CC(=O)N2,cell-free assay,0.5 µM,remaining signal,101%
Nc1c(C(=O)NCc2ccc(C(=O)NCCCC3CCCCC3)cc2)cnn1-c1ccccc1,"binding, competition with immobilised ligand",1 µM,remaining binding,3.4%
COc1cc2ncnc(Nc3ccc(Oc4ccccc4)c(C)c3C)c2cc1OC,"enzyme activity, inhibitor",1 µM,inhibition,6%
Cn1c2c(c3ccc(Cl)c(Cl)c31)C(C#N)C1(CCNCC1)NC2=O (racemic),"thermal stability, DSF",10 µM,ΔTm,0.2 °C
CN1CC(Oc2cnc(C#N)cc2-c2ccn3nc(NC(=O)C4CC4)cc3c2)C1,"enzyme activity, inhibitor",1 µM,inhibition,10%
Cn1c2c(c3ccc(Cl)c(Cl)c31)C(C#N)C1(CCCC1)NC2=O (stereo not drawn),"thermal stability, DSF",10 µM,ΔTm,0.9 °C
COc1cc(Cl)c(C(=O)N[C@@H](CN[C@H]2CC[C@@H](N)CC2)Cc2ccc(C#N)cc2)cc1-c1ccc(CN[C@H](C)c2ccc(C)cc2)o1,"enzyme activity, inhibitor",1 µM,remaining activity,92%
O=C(Nc1cnn(-c2csc(C(=O)NC3COC3)c2)c1)Nc1ccccc1Cl,"enzyme activity, inhibitor",5 µM,remaining activity,101%
CNCc1ccc(-c2cc(-c3nc(-c4ccc(S(=O)(=O)C(C)C)cc4)cnc3N)on2)cc1,"enzyme activity, inhibitor",2 µM,inhibition,11%
Nc1nc(Nc2ccccc2)sc1C(=O)c1c(F)cccc1F,"enzyme activity, inhibitor",10 µM,remaining activity,12%
